According to ChEMBL document CHEMBL1764975, “A new DNA gyrase inhibitor subclass of the cyclothialidine family based on a bicyclic dilactam-lactone scaffold. Synthesis and antibacterial properties” (J Med Chem, 2011):
Values after ≈ are worked out from the molar mass of the structure shown.

Test system: not listed separately
Assay: Octanol-water partition coefficient, log D of the compound at pH 7.4 by shake-flask method
Format: physicochemical
Conditions: not given
Procedure, shortened: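 Octanol/water partition measured by shake-flask at pH 7.4.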

logD | Structure (SMILES)
1.85 | COc1cc(O)c2c(c1C)C(=O)OCCCCC(=S)N[C@H](c1nc(CN)no1)CSC2.Cl
2.18 | COc1cc(O)c2c(c1Br)C(=O)OCCCCC(=O)N[C@H](c1nc(C)no1)CSC2
3.23 | COc1cc(O)c2c(c1Br)C(=O)OCCCCC(=S)N[C@H](c1nc(C)no1)CSC2

Structure (SMILES) | logD
COc1cc(O)c2c(c1Br)C(=O)OCC(=O)NCC(=O)N[C@H](c1nc(C)no1)CSC2 | 1.4

Test system: Staphylococcus aureus
Assay: (§1) Antimicrobial activity against Staphylococcus aureus Smith after 18 hrs by agar dilution method
Format: functional
Conditions: not given
Procedure, shortened: (§2)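 Agar dilution on Mueller-Hinton medium, inoculum 10⁴ CFU/spot; MIC is the minimum inhibitory concentration against the named strain.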

MIC | Structure (SMILES)
0.25 µg/mL | COc1cc(O)c2c(c1C)C(=O)OCCCCC(=S)N[C@H](c1nc(CN)no1)CSC2.Cl
< 0.12 µg/mL | COc1cc(O)c2c(c1Br)C(=O)OCCCCC(=O)N[C@H](c1nc(C)no1)CSC2
< 0.12 µg/mL | COc1cc(O)c2c(c1Br)C(=O)OCCCCC(=S)N[C@H](c1nc(C)no1)CSC2

Structure (SMILES) | MIC
COc1cc(O)c2c(c1Br)C(=O)OCC(=O)NCC(=O)N[C@H](c1nc(C)no1)CSC2 | 1 µg/mL (≈ 1.94 µM)

Test system: Enterococcus faecalis
Assay: Antimicrobial activity against multidrug-resistant Enterococcus faecalis after 18 hrs by agar dilution method
Format: functional
Conditions: not given
Procedure, shortened: (§3)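 Agar dilution on Mueller-Hinton agar, inoculum 10⁴ CFU/spot, against panels of multiresistant clinical strains (S. aureus 11, E. faecalis 16, E. faecium 23). MIC_50/90 in μg/mL taken as the minimum concentration inhibiting at least 50% or 90% of the strains tested.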

Structure (SMILES) | MIC50 | MIC90
COc1cc(O)c2c(c1Br)C(=O)OCC(=O)NCC(=O)N[C@H](c1nc(C)no1)CSC2 | 0.25 µg/mL (≈ 0.485 µM) | 0.5 µg/mL (≈ 0.97 µM)

Test system: Streptococcus pyogenes
Assay: Antimicrobial activity against Streptococcus pyogenes b15 after 18 hrs by agar dilution method
Format: functional
Conditions: b15, 18 h
Procedure, shortened: as §2

MIC | Structure (SMILES)
0.5 µg/mL | COc1cc(O)c2c(c1C)C(=O)OCCCCC(=S)N[C@H](c1nc(CN)no1)CSC2.Cl
< 0.12 µg/mL | COc1cc(O)c2c(c1Br)C(=O)OCCCCC(=O)N[C@H](c1nc(C)no1)CSC2
0.12 µg/mL (≈ 0.232 µM) | COc1cc(O)c2c(c1Br)C(=O)OCCCCC(=S)N[C@H](c1nc(C)no1)CSC2

Structure (SMILES) | MIC
COc1cc(O)c2c(c1Br)C(=O)OCC(=O)NCC(=O)N[C@H](c1nc(C)no1)CSC2 | < 0.12 µg/mL

Test system: Staphylococcus aureus
Assay: Antimicrobial activity against multidrug-resistant Staphylococcus aureus after 18 hrs by agar dilution method
Format: functional
Conditions: not given
Procedure, shortened: as §3

Structure (SMILES) | MIC50 | MIC90
COc1cc(O)c2c(c1Br)C(=O)OCC(=O)NCC(=O)N[C@H](c1nc(C)no1)CSC2 | 4 µg/mL (≈ 7.76 µM) | 4 µg/mL (≈ 7.76 µM)

Test system: Staphylococcus aureus
Assay: as §1
Format: functional
Conditions: not given
Procedure, shortened: as §2

MIC | Structure (SMILES)
0.25 µg/mL | COc1cc(O)c2c(c1C)C(=O)OCCCCC(=S)N[C@H](c1nc(CN)no1)CSC2.Cl
0.12 µg/mL (≈ 0.24 µM) | COc1cc(O)c2c(c1Br)C(=O)OCCCCC(=O)N[C@H](c1nc(C)no1)CSC2
0.12 µg/mL (≈ 0.232 µM) | COc1cc(O)c2c(c1Br)C(=O)OCCCCC(=S)N[C@H](c1nc(C)no1)CSC2

Structure (SMILES) | MIC
COc1cc(O)c2c(c1Br)C(=O)OCC(=O)NCC(=O)N[C@H](c1nc(C)no1)CSC2 | 1 µg/mL (≈ 1.94 µM)

Test system: Moraxella catarrhalis
Assay: Antimicrobial activity against multidrug-resistant Moraxella catarrhalis after 18 hrs by agar dilution method
Format: functional
Conditions: not given
Procedure, shortened: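 Agar dilution on Mueller-Hinton agar supplemented with sheep blood (5% v/v), inoculum 10⁵ CFU/spot, against 20 multiresistant M. catarrhalis strains. MIC_50/90 in μg/mL taken as the minimum concentration inhibiting at least 50% or 90% of the strains.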

Structure (SMILES) | MIC50 | MIC90
COc1cc(O)c2c(c1Br)C(=O)OCC(=O)NCC(=O)N[C@H](c1nc(C)no1)CSC2 | 1 µg/mL (≈ 1.94 µM) | 2 µg/mL (≈ 3.88 µM)

Test system: Stenotrophomonas maltophilia
Assay: Antimicrobial activity against Xanthomonas maltophilia IAC 739 after 18 hrs by agar dilution method
Format: functional
Conditions: IAC 739, 18 h
Procedure, shortened: as §2

MIC | Structure (SMILES)
4 µg/mL | COc1cc(O)c2c(c1C)C(=O)OCCCCC(=S)N[C@H](c1nc(CN)no1)CSC2.Cl
2 µg/mL (≈ 4 µM) | COc1cc(O)c2c(c1Br)C(=O)OCCCCC(=O)N[C@H](c1nc(C)no1)CSC2
1 µg/mL (≈ 1.94 µM) | COc1cc(O)c2c(c1Br)C(=O)OCCCCC(=S)N[C@H](c1nc(C)no1)CSC2

Structure (SMILES) | MIC
COc1cc(O)c2c(c1Br)C(=O)OCC(=O)NCC(=O)N[C@H](c1nc(C)no1)CSC2 | > 64 µg/mL

Test system: Staphylococcus aureus
Assay: Antimicrobial activity against Staphylococcus aureus Smith infected in iv dosed septicaemia Swiss albino mouse model after 4 days
Format: functional
Conditions: 96 h
Procedure, shortened: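 Septicaemia model in mice infected with S. aureus Smith, compound given iv. In experiments with 0-1 survivors among 5-10 control mice, ED₅₀ (mg/kg) taken as lowest dose giving 3-5 survivors out of 5 infected mice.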

Structure (SMILES) | ED50
COc1cc(O)c2c(c1C)C(=O)OCCCCC(=S)N[C@H](c1nc(CN)no1)CSC2.Cl | 8.5 mg/kg
COc1cc(O)c2c(c1Br)C(=O)OCC(=O)NCC(=O)N[C@H](c1nc(C)no1)CSC2 | 3 mg/kg
COc1cc(O)c2c(c1Br)C(=O)OCCCCC(=O)N[C@H](c1nc(C)no1)CSC2 | 25 mg/kg
COc1cc(O)c2c(c1Br)C(=O)OCCCCC(=S)N[C@H](c1nc(C)no1)CSC2 | > 25 mg/kg

Test system: Haemophilus influenzae
Assay: Antimicrobial activity against multidrug-resistant Haemophilus influenzae after 18 hrs by agar dilution method
Format: functional
Conditions: not given
Procedure, shortened: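 Agar dilution on Haemophilus test medium, inoculum 10⁵ CFU/spot, against 21 multiresistant H. influenzae strains. MIC_50/90 in μg/mL taken as the minimum concentration inhibiting at least 50% or 90% of the strains.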

Structure (SMILES) | MIC50 | MIC90
COc1cc(O)c2c(c1Br)C(=O)OCC(=O)NCC(=O)N[C@H](c1nc(C)no1)CSC2 | 1 µg/mL (≈ 1.94 µM) | 4 µg/mL (≈ 7.76 µM)

Test system: Escherichia coli
Assay: Inhibition of Escherichia coli DNA gyrase A2B2 complex after 30 mins by supercoiling assay
Conditions: not given

MNEC | Structure (SMILES)
0.002 µg/mL | COc1cc(O)c2c(c1C)C(=O)OCCCCC(=S)N[C@H](c1nc(CN)no1)CSC2.Cl
0.005 µg/mL | COc1cc(O)c2c(c1Br)C(=O)OCCCCC(=O)N[C@H](c1nc(C)no1)CSC2
0.005 µg/mL | COc1cc(O)c2c(c1Br)C(=O)OCCCCC(=S)N[C@H](c1nc(C)no1)CSC2

Structure (SMILES) | MNEC
COc1cc(O)c2c(c1Br)C(=O)OCC(=O)NCC(=O)N[C@H](c1nc(C)no1)CSC2 | 0.02 µg/mL

Test system: Enterococcus faecium
Assay: Antimicrobial activity against multidrug-resistant Enterococcus faecium after 18 hrs by agar dilution method
Format: functional
Conditions: not given
Procedure, shortened: as §3

Structure (SMILES) | MIC50 | MIC90
COc1cc(O)c2c(c1Br)C(=O)OCC(=O)NCC(=O)N[C@H](c1nc(C)no1)CSC2 | 0.5 µg/mL (≈ 0.97 µM) | 0.5 µg/mL (≈ 0.97 µM)

Test system: Staphylococcus epidermidis
Assay: Antimicrobial activity against Staphylococcus epidermidis 16/2 after 18 hrs by agar dilution method
Format: functional
Conditions: 16/2, 18 h
Procedure, shortened: as §2

MIC | Structure (SMILES)
< 0.12 µg/mL | COc1cc(O)c2c(c1C)C(=O)OCCCCC(=S)N[C@H](c1nc(CN)no1)CSC2.Cl
< 0.12 µg/mL | COc1cc(O)c2c(c1Br)C(=O)OCCCCC(=O)N[C@H](c1nc(C)no1)CSC2
< 0.12 µg/mL | COc1cc(O)c2c(c1Br)C(=O)OCCCCC(=S)N[C@H](c1nc(C)no1)CSC2

Structure (SMILES) | MIC
COc1cc(O)c2c(c1Br)C(=O)OCC(=O)NCC(=O)N[C@H](c1nc(C)no1)CSC2 | < 0.12 µg/mL

Test system: Staphylococcus aureus
Assay: Plasma shift, ratio of MIC for Staphylococcus aureus Smith in presence of mouse plasma to MIC for Staphylococcus aureus Smith in absence of mouse plasma
Format: functional
Conditions: not given
Procedure, shortened: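 Agar dilution MICs against S. aureus Smith were run on BHI agar mixed 1:1 with mouse plasma and on plain BHI agar. The plasma shift is the MIC with plasma divided by the MIC on BHI agar alone.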

Structure (SMILES) | Ratio
COc1cc(O)c2c(c1C)C(=O)OCCCCC(=S)N[C@H](c1nc(CN)no1)CSC2.Cl | 4
COc1cc(O)c2c(c1Br)C(=O)OCC(=O)NCC(=O)N[C@H](c1nc(C)no1)CSC2 | 2
COc1cc(O)c2c(c1Br)C(=O)OCCCCC(=O)N[C@H](c1nc(C)no1)CSC2 | 4
COc1cc(O)c2c(c1Br)C(=O)OCCCCC(=S)N[C@H](c1nc(C)no1)CSC2 | 8

Test system: Escherichia coli
Assay: Antimicrobial activity against Escherichia coli 25922 after 18 hrs by agar dilution method
Format: functional
Conditions: Escherichia coli, 25922, 18 h
Procedure, shortened: as §2

MIC | Structure (SMILES)
64 µg/mL | COc1cc(O)c2c(c1C)C(=O)OCCCCC(=S)N[C@H](c1nc(CN)no1)CSC2.Cl
64 µg/mL (≈ 128 µM) | COc1cc(O)c2c(c1Br)C(=O)OCCCCC(=O)N[C@H](c1nc(C)no1)CSC2
> 64 µg/mL | COc1cc(O)c2c(c1Br)C(=O)OCCCCC(=S)N[C@H](c1nc(C)no1)CSC2

Structure (SMILES) | MIC
COc1cc(O)c2c(c1Br)C(=O)OCC(=O)NCC(=O)N[C@H](c1nc(C)no1)CSC2 | > 64 µg/mL

Test system: Streptococcus pneumoniae
Assay: Antimicrobial activity against multidrug-resistant Streptococcus pneumoniae after 18 hrs by agar dilution method
Format: functional
Conditions: not given
Procedure, shortened: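 Agar dilution on IsoSensitest agar supplemented with sheep blood (5% v/v), inoculum 10⁴ CFU/spot, against 21 multiresistant S. pneumoniae strains. MIC_50/90 in μg/mL taken as the minimum concentration inhibiting at least 50% or 90% of the strains.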

Structure (SMILES) | MIC50 | MIC90
COc1cc(O)c2c(c1Br)C(=O)OCC(=O)NCC(=O)N[C@H](c1nc(C)no1)CSC2 | 0.5 µg/mL (≈ 0.97 µM) | 2 µg/mL (≈ 3.88 µM)

Test system: Enterococcus faecalis
Assay: Antimicrobial activity against Enterococcus faecalis 6 after 18 hrs by agar dilution method
Conditions: Enterococcus faecalis, 6, 18 h

MIC | Structure (SMILES)
0.5 µg/mL | COc1cc(O)c2c(c1C)C(=O)OCCCCC(=S)N[C@H](c1nc(CN)no1)CSC2.Cl
0.12 µg/mL (≈ 0.24 µM) | COc1cc(O)c2c(c1Br)C(=O)OCCCCC(=O)N[C@H](c1nc(C)no1)CSC2
0.12 µg/mL (≈ 0.232 µM) | COc1cc(O)c2c(c1Br)C(=O)OCCCCC(=S)N[C@H](c1nc(C)no1)CSC2

Structure (SMILES) | MIC
COc1cc(O)c2c(c1Br)C(=O)OCC(=O)NCC(=O)N[C@H](c1nc(C)no1)CSC2 | 0.5 µg/mL (≈ 0.97 µM)

Test system: Staphylococcus aureus
Assay: Antimicrobial activity against Staphylococcus aureus ATCC 25923 after 18 hrs by agar dilution method
Format: functional
Conditions: ATCC 25923, 18 h
Procedure, shortened: as §2

MIC | Structure (SMILES)
0.5 µg/mL | COc1cc(O)c2c(c1C)C(=O)OCCCCC(=S)N[C@H](c1nc(CN)no1)CSC2.Cl
< 0.12 µg/mL | COc1cc(O)c2c(c1Br)C(=O)OCCCCC(=O)N[C@H](c1nc(C)no1)CSC2
< 0.12 µg/mL | COc1cc(O)c2c(c1Br)C(=O)OCCCCC(=S)N[C@H](c1nc(C)no1)CSC2

Structure (SMILES) | MIC
COc1cc(O)c2c(c1Br)C(=O)OCC(=O)NCC(=O)N[C@H](c1nc(C)no1)CSC2 | 4 µg/mL (≈ 7.76 µM)
